# Diaphorase inh: inhibits diaphorase or chemically oxidizes, flagging diaphorase assay artifacts; AID 1217; 190,000 tested, 0.69% active; inhibition, % at 20 µM; diaphorase resazurin-to-resorufin fluorescence, NADH, 16 min; bacterial (C. kluyveri) enzyme, not human;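 active = primary screen inhibition at 20 µM above a set limit, cut at about 50% in these data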;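 also: plate controls were DMSO with full reaction for no effect and wells lacking NADH for full effect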
#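 Assay system – diaphorase enzyme from Clostridium kluyveri · Amount – diaphorase 0.14 U/mL (working solution) · Times – reaction incubation of 16 min at room temperature · Controls – No-NADH positive control and DMSO neutral control · Signal – resorufin fluorescence 544/590 nm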
# G6PDH counter: counter-screen for G6PDH assay hits: L. mesenteroides G6PDH inhibition; Purified L. mesenteroides G6PDH, diaphorase/resazurin coupled fluorescence, 45 min; inhibition, % at 5 µM; 200,000 tested, 0.12% active; AID 1020
# Lmaj promast: Leishmania major promastigote growth inhibition | Leishmania major promastigotes, resazurin fluorescence viability | inhibition, % at 10 µM | AID 1063 | 200,000 tested, 9% active;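 also: promastigotes grown with compound for 44 hours at 28 °C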
# Diaphorase act: counter-screen for diaphorase-based assays: diaphorase activators and chemical reducers; Diaphorase/resazurin coupled assay, resorufin fluorescence, 16 min; active compounds read high; 1 = vehicle wells, 0 = NADH-free wells; activation factor at 20 µM; 190,000 tested, 0.005% active;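 active = diaphorase activity raised at least twofold by the compound at 20 µM; inactive = activation factor below 2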
#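 Material: Purified diaphorase enzyme from Clostridium kluyveri | Buffer or medium: 50 mM HEPES pH 7.4 with 4.542 mM MgCl2, 0.005% Tween 20 | Times: 16 min enzyme reaction, ambient temperature | Signal: Red resorufin fluorescence at 544/590 nm excitation/emission | Measure: Increased resorufin signal from activators or reducing compounds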
# WT yeast gro inh: growth inhibition of WT yeast, mitochondrial fusion screen | mitochondrial fusion phenotypic screen, WT strain | inhibition, % at 10 µM | 190,000 tested, 2.1% active; in the data active = inhibition above about 58%; tested in S. cerevisiae
# * = called active by the depositor; · = not tested or not shown. The list is not random: actives were taken first. Their share in the collection is about 11%. Rule as the data show it, unless noted: active = inhibition above about 50%; inactive = the rest.
SMILES,Diaphorase inh,G6PDH counter,Lmaj promast,Diaphorase act,WT yeast gro inh
CCCCN1C(=O)/C(=C/C=C2/CC(C)(C)CN2C)SC1=S,23,9,59*,0.8,-10
C=CCn1c(=O)/c(=C2/SC(C)=C(C)N2CC)s/c1=C1/C(=O)N(CC)C(=S)N1c1ccccc1,8,-3,3,0.9,10
Cc1ccc(-c2c(C)n([O-])c3c([n+]2=O)CCCC3)o1,-2,10,-3,1,-24
COC(=O)c1ccccc1NC(=O)c1cccc(NC(=O)C(C)C)c1,20,6,5,0.8,-1
Cc1cc(=O)oc2c(C(=O)/C=C/c3ccccc3)c(O)ccc12,-2,10,52*,1,2
CN(C)CCOc1ccc2c(c1)Sc1ccccc1CC2=O,29,4,100*,0.7,6
Cn1c(SCc2c(F)cccc2Cl)nc2c(c1=O)SCC2,8,-5,6,0.9,66*
COc1cccc(C(=O)NCC(c2cccnc2)N2CCN(c3ccccc3OC)CC2)c1 (configuration not stated),·,·,88*,·,-6
c1ccc(-c2cc3c(ccc4nonc43)nn2)cc1,21,2,2,0.8,-6
Cc1ccc2cc(CN(Cc3nnnn3Cc3ccco3)CC3CCCO3)c(=O)[nH]c2c1C (configuration not stated),28,-28,2,0.7,4
CCNC(=O)CC1SC(=Nc2cccc3ccccc23)N(C)C1=O (configuration not stated),12,1,-6,0.9,-12
Cc1cccc(/N=C/c2c(O)cc(C)oc2=O)n1,19,-8,-5,0.8,0
O=C(c1ccccc1)c1ccc(N2CCOCC2)c(NC(=O)c2ccco2)c1,10,7,64*,0.9,-11
Cc1cc(N2C(=O)CCC2=O)ccc1NC(=O)c1cccs1,6,12,0,0.9,-3
Cc1cc(Br)ccc1OCCN1CC(C)OC(C)C1 (configuration not stated),14,4,-11,0.9,16
COc1cc2[nH]c(=O)c(C(=O)NCCCN3CCCCC3)c(O)c2cc1OC,-5,11,94*,1,9
S=c1[nH]nc(-c2ccc3ccccc3n2)n1-c1ccccc1Cl,14,25,52*,0.9,-4
CCOP(=O)(c1ccccc1)C(O)c1ccc(Br)cc1 (configuration not stated),12,1,-6,0.9,-4
Cc1ccc(OCCCN2CCCC2)c(C)c1,11,-4,97*,0.9,6
COc1ccc(NC(=O)N(C2CCCCC2)C(C)c2ccco2)c(OC)c1 (configuration not stated),16,6,40,0.8,15
C/C(=N\NC(=O)c1[nH]c2c([N+](=O)[O-])cc(C)cc2c1-c1ccccc1)c1cccnc1,13,3,18,0.9,0
CS(=O)(=O)N1CCN(c2ccccc2NC(=O)c2ccc(Br)o2)CC1,18,8,-1,0.8,-11
O=C(COc1cccnc1[N+](=O)[O-])N1CCN(C(=O)c2ccco2)CC1,59*,12,-5,0.4,-20
Cc1c(Cl)cccc1NC(=O)c1nc(C)n(-c2cc(OC(C)C)c(Cl)cc2Cl)n1,14,-4,19,0.9,75*
CCOC(=O)C1(Cc2ccccc2C(F)(F)F)CCN(C2CCCC2)CC1,0,8,80*,1,3
SMILES,Diaphorase inh,G6PDH counter,Lmaj promast,Diaphorase act,WT yeast gro inh
C=CCc1c(C)nc(-c2ccccc2)nc1Nc1ccccc1O,29,-3,62*,0.7,21
CO/N=C(\Cn1ncc(N2CCCC2)c(Br)c1=O)c1ccc(Cl)cc1,12,4,71*,0.9,5
Cc1ccc(/C=C2\Sc3ccccc3C2=O)s1,11,6,3,0.9,17
O=C1NC(c2ccccc2)=C(c2ccc3ccccc3n2)C(c2ccccc2)N1 (configuration not stated),29,2,85*,0.7,6
CC1(C)Cc2nc3[nH]c(=S)n(-c4ccccc4)c(=O)c3cc2CO1,·,·,0,·,·
COc1cccc(C(=O)NC(C)c2ccc(Br)cc2)c1 (configuration not stated),15,0,61*,0.9,22

# Compound activity as filed in PubChem.
